The source made the active and inactive calls. No cut-off for these calls is given here. Where a SMILES comes first, the peptide text is derived from it. [ ]: non-standard residue; d: D form. The star is where a group is joined. Benzoyl(4-TriPhPorphyrinyl) = O=C(c1ccc(-c2c3nc(c(-c4ccccc4)c4ccc([nH]4)c(-c4ccccc4)c4nc(c(-c5ccccc5)c5ccc2[nH]5)C=C4)C=C3)cc1)*; X1 = C[n+]1ccc(-c2c3nc(c(-c4cc[n+](C)cc4)c4ccc([nH]4)c(-c4cc[n+](C)cc4)c4nc(c(-c5ccc(C(=O)*)cc5)c5ccc2[nH]5)C=C4)C=C3)cc1; His(π-Me) = Cn1cncc1C[C@H](N)C(=O)O
How the values were obtained:
[1] = Drug uptake in human HFFF2 cells assessed as increase in red fluorescence at 5 uM incubated for 60 to 3 hrs mins followed by irradiated with 13.5 J cm'-2 of blue light by fluorescence microscopic analysis; type: ADME, cell-based; settings: hfff2, 5 µM
[2] = Drug uptake in human HFFF2 cells assessed as increase in red fluorescence at 5 uM incubated for 60 to 3 hrs mins followed by irradiated with 13.5 J cm'-2 of blue light measured after drug washout by flow cytometry; type: ADME, cell-based; settings: hfff2, 5 µM
[3] = Drug uptake in human HFFF2 cells in assessed as increase in red fluorescence at 5 uM incubated for 60 to 3 hrs mins by flow cytometry; type: ADME, cell-based; settings: hfff2, 5 µM
[4] = Photoinactivation of human HFFF2 cells incubated for 60 mins followed by irradiated with 13.5 J cm'-2 of blue light; type: cell-based; settings: HFFF2, light or radiation study, 1 h
[5] = Drug uptake in human HFFF2 cells assessed as increase in red fluorescence at 5 uM incubated for 60 to 3 hrs mins followed by irradiated with 13.5 J cm'-2 of blue light by flow cytometry; type: ADME, cell-based; settings: hfff2, 5 µM
Escherichia coli [6] = assay: Photoinactivation of Escherichia coli ATCC 25922 assessed as log reduction of CFU at 5 uM incubated for 60 mins followed by irradiated with 13.5 J cm'-2 of blue light measured after drug washout; type: functional
How it was run: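 Overnight BHI cultures (37 °C, stationary phase) washed and resuspended in PBS pH 7.3 at ~2 × 10^7 cells/mL. Incubated with increasing PS concentrations for 60 min in the dark at room temperature. Serial 10-fold dilutions plated in duplicate on BHI agar for CFU; at least three independent experiments.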

Escherichia coli [7] = assay: Drug uptake in Escherichia coli ATCC 25922 assessed as increase in red fluorescence at 5 uM incubated for 60 mins by flow cytometry; type: ADME, organism-based; settings: in vivo, 1 h
How it was run: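 Stationary-phase cells grown overnight in BHI at 37 °C, washed twice, resuspended in PBS pH 7.3 at ~2 × 10^7 cells/mL. Exposed to PS in the dark at room temperature for 60 min, then analysed directly or after three PBS washes (centrifugation at 10 000g for 5 min). Read-out is cell-associated porphyrin red fluorescence by flow cytometry; background taken from cells without PS.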

Escherichia coli [8] = assay: Photoinactivation of Escherichia coli ATCC 25922 assessed as log reduction of CFU at 15 uM incubated for 60 mins followed by irradiated with 13.5 J cm'-2 of blue light measured after drug washout; type: functional
How it was run: (§1)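 Stationary-phase overnight BHI cultures (37 °C) were washed and resuspended in PBS (pH 7.3) at ~2 × 10^7 cells/mL, then incubated with PS in the dark at rt for 60 min. Suspensions were left unwashed or washed three times with PBS. They were irradiated with blue light (390–460 nm, 15.2 mW cm−2) to 13.5 J cm−2. Serial 10-fold dilutions were plated in duplicate on BHI agar and cfu counted after overnight growth at 37 °C. Experiments were repeated at least three times.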

[9] = Drug uptake in human HFFF2 cells assessed as increase in red fluorescence at 5 uM incubated for 60 mins followed by irradiated with 13.5 J cm'-2 of blue light by flow cytometry; type: ADME, cell-based; settings: hfff2, 1 h
Staphylococcus aureus [10] = assay: Drug uptake in methicillin-resistant Staphylococcus aureus ATCC BAA-44 assessed as increase in red fluorescence at 1.5 uM incubated for 60 mins measured after drug washout by flow cytometry; type: ADME, organism-based; settings: in vivo, 1 h
How it was run: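 Stationary-phase overnight BHI cultures (37 °C) were washed twice and resuspended in PBS (pH 7.3) at ~2 × 10^7 cells/mL. They were then analysed by flow cytometry for cell-associated red porphyrin fluorescence, either unwashed or after three PBS washes (10 000g, 5 min). Cells without PS set the background fluorescence.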

[11] = Photoinactivation of human HFFF2 cells at 5 uM incubated for 60 mins followed by irradiated with 13.5 J cm'-2 of blue light; type: cell-based; settings: hfff2, 1 h
How it was run: (§2)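 HFFF2 fibroblasts were grown in DMEM with 10% FBS at 37 °C and 5% CO2, seeded at 7 × 10^3 cells/well and grown 48 h. Cells were incubated 60 min in the dark with PS in medium with 3% FBS, washed twice with PBS containing Ca2+/Mg2+, and irradiated in PBS with 13.5 J cm−2 of blue light. After 24 h in 10% FBS medium, viability was read by MTS (1.5 h, A492) as % of untreated control.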

Staphylococcus aureus [12] = assay: Photoinactivation of methicillin-resistant Staphylococcus aureus ATCC BAA-44 at 0.5 to 1 uM incubated for 60 mins followed by irradiated with 13.5 J cm'-2 of blue light; type: functional, organism-based; how it was run: as §1
[13] = Photoinactivation of human HFFF2 cells at 3 uM incubated for 60 mins followed by irradiated with 13.5 J cm'-2 of blue light; type: cell-based; settings: hfff2, 1 h; how it was run: as §2
[14] = Solubility of the compound in water; type: physicochemical; settings: buffer

Row | Compound | Drug uptake [1] | Drug uptake [2] | Drug uptake [3] | IC50 [4] | Drug uptake [5] | Activity (Escherichia coli [6]) | Drug uptake (Escherichia coli [7]) | CFU/ml (Escherichia coli [8]) | Drug uptake [9] | Drug uptake (Staphylococcus aureus [10]) | Activity [11] | Activity (Staphylococcus aureus [12]) | Activity [13] | solubility [14]
1 | CC[C@H](C)[C@H](NC(=O)[C@H](Cc1ccc(O)cc1)NC(=O)[C@@H](NC(=O)[C@@H]1CCCN1C(=O)[C@H](CCCNC(=N)N)NC(=O)[C@H](CC(N)=O)NC(=O)[C@H](CC(N)=O)NC(=O)CNC(=O)c1ccc(-c2c3nc(c(-c4cc[n+](C)cc4)c4ccc([nH]4)c(-c4cc[n+](C)cc4)c4nc(c(-c5cc[n+](C)cc5)c5ccc2[nH]5)C=C4)C=C3)cc1)C(C)C)C(=O)N1CCC[C@H]1C(=O)N[C@@H](CCC(N)=O)C(=O)N1CCC[C@H]1C(=O)N[C@@H](CCCNC(=N)N)C(=O)N1CCC[C@H]1C(=O)N1CCC[C@H]1C(=O)N[C@@H](Cc1cncn1C)C(=O)N1CCC[C@H]1C(=O)N[C@@H](CCCNC(=N)N)C(=O)N[C@@H](CC(C)C)C(=O)O (X1-GNNRPVYIPQPRPP[His(π-Me)]PRL-OH) | Not Active | Active | Active | 9 nM | Active |  |  |  |  |  |  |  |  | 
2 | C[n+]1ccc(-c2c3nc(c(-c4cc[n+](C)cc4)c4ccc([nH]4)c(-c4ccc(C(=O)O)cc4)c4ccc([nH]4)c(-c4cc[n+](C)cc4)c4nc2C=C4)C=C3)cc1 | Not Active | Active | Active | 230 nM | Active | Active | Not Active | 1 log reduction | Active | Not Active | Toxic | Active | Toxic | 
3 | O=C(O)c1ccc(-c2c3nc(c(-c4ccccc4)c4ccc([nH]4)c(-c4ccccc4)c4nc(c(-c5ccccc5)c5ccc2[nH]5)C=C4)C=C3)cc1 | Not Active | Active | Active | 1270 nM | Active |  | Not Active |  | Active | Not Active | Toxic |  | Toxic | Insoluble
4 | CC[C@H](C)[C@H](NC(=O)[C@H](Cc1ccc(O)cc1)NC(=O)[C@@H](NC(=O)[C@@H]1CCCN1C(=O)[C@H](CCCNC(=N)N)NC(=O)[C@H](CC(N)=O)NC(=O)[C@H](CC(N)=O)NC(=O)CNC(=O)c1ccc(-c2c3nc(c(-c4ccccc4)c4ccc([nH]4)c(-c4ccccc4)c4nc(c(-c5ccccc5)c5ccc2[nH]5)C=C4)C=C3)cc1)C(C)C)C(=O)N1CCC[C@H]1C(=O)N[C@@H](CCC(N)=O)C(=O)N1CCC[C@H]1C(=O)N[C@@H](CCCNC(=N)N)C(=O)N1CCC[C@H]1C(=O)N1CCC[C@H]1C(=O)N[C@@H](Cc1cnc[nH]1)C(=O)N1CCC[C@H]1C(=O)N[C@@H](CCCNC(=N)N)C(=O)N[C@@H](CC(C)C)C(=O)O ({Benzoyl(4-TriPhPorphyrinyl)}-GNNRPVYIPQPRPPHPRL-OH) | Active | Active | Active | 21 nM | Active |  |  |  |  |  |  |  |  | 
